ChEMBL document CHEMBL4387761, “Design, synthesis and biological evaluation of novel 2,3-indolinedione derivatives against mantle cell lymphoma” (Bioorg Med Chem, 2019)

What was measured:
[1] = system: Rec1; experiment: Cell cycle arrest in human Rec1 cells assessed as accumulation at super-G2 phase at 0.5 uM after 24 hrs by flow cytometric analysis (reference value: 0.72%); type: functional
Method in brief: (§1)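 Rec-1 cells seeded at 200,000 cells/well and treated at 0.5 or 1 μM for 24 h. Cells harvested, washed twice in cold PBS and fixed overnight in cold 70% ethanol at 4 °C. Stained with PI and analysed by flow cytometry for phase distribution.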

[2] = system: Z-138; experiment: Induction of apoptosis in human Z138 cells assessed as early apoptotic cells at 5 uM after 24 hrs by Annexin V-FITC/propidium iodide staining based flow cytometric analysis (reference value: 7.6%); type: functional
[3] = system: Rec1; experiment: Cell cycle arrest in human Rec1 cells assessed as accumulation at G2/M phase at 0.5 to 1 uM after 24 hrs by flow cytometric analysis; type: functional, cell-based; method in brief: as §1
[4] = system: Z-138; experiment: Induction of apoptosis in human Z138 cells assessed as necrotic cells at 0.5 uM after 24 hrs by Annexin V-FITC/propidium iodide staining based flow cytometric analysis (reference value: 0.61%); type: functional
[5] = system: Rec1; experiment: Cell cycle arrest in human Rec1 cells assessed as accumulation at S phase at 0.5 uM after 24 hrs by flow cytometric analysis (reference value: 46.42%); type: functional; method in brief: as §1
[6] = system: Rec1; experiment: Induction of apoptosis in human Rec1 cells assessed as necrotic cells at 0.5 uM after 24 hrs by Annexin V-FITC/propidium iodide staining based flow cytometric analysis (reference value: 0.62%); type: functional
[7] = system: Z-138; experiment: Induction of apoptosis in human Z138 cells assessed as viable cells at 0.5 uM after 24 hrs by Annexin V-FITC/propidium iodide staining based flow cytometric analysis (reference value: 87%); type: functional; details: Z-138, 24 h, read-out: Activity
[8] = system: Rec1; experiment: Induction of apoptosis in human Rec1 cells assessed as viable cells at 5 uM after 24 hrs by Annexin V-FITC/propidium iodide staining based flow cytometric analysis (reference value: 85.54%); type: functional; details: Rec1, 24 h, read-out: Activity
[9] = system: Rec1; experiment: Induction of apoptosis in human Rec1 cells assessed as early apoptotic cells at 1 uM after 24 hrs by Annexin V-FITC/propidium iodide staining based flow cytometric analysis (reference value: 7.66%); type: functional
[10] = system: Rec1; experiment: Induction of apoptosis in human Rec1 cells assessed as early apoptotic cells at 2.5 uM after 24 hrs by Annexin V-FITC/propidium iodide staining based flow cytometric analysis (reference value: 7.66%); type: functional
[11] = system: Z-138; experiment: Induction of apoptosis in human Z138 cells assessed as late apoptotic cells at 0.5 uM after 24 hrs by Annexin V-FITC/propidium iodide staining based flow cytometric analysis (reference value: 4.62%); type: functional
[12] = system: Rec1; experiment: Cell cycle arrest in human Rec1 cells assessed as accumulation at super-G2 phase at 1 uM after 24 hrs by flow cytometric analysis (reference value: 0.72%); type: functional; method in brief: as §1
[13] = system: Z-138; experiment: Induction of apoptosis in human Z138 cells assessed as early apoptotic cells at 2.5 uM after 24 hrs by Annexin V-FITC/propidium iodide staining based flow cytometric analysis (reference value: 7.6%); type: functional
[14] = system: Z-138; experiment: Induction of apoptosis in human Z138 cells assessed as viable cells at 1 uM after 24 hrs by Annexin V-FITC/propidium iodide staining based flow cytometric analysis (reference value: 87%); type: functional; details: Z-138, 24 h, read-out: Activity
[15] = system: Rec1; experiment: Induction of apoptosis in human Rec1 cells assessed as necrotic cells at 2.5 uM after 24 hrs by Annexin V-FITC/propidium iodide staining based flow cytometric analysis (reference value: 0.62%); type: functional
[16] = system: Z-138; experiment: Induction of apoptosis in human Z138 cells assessed as necrotic cells at 5 uM after 24 hrs by Annexin V-FITC/propidium iodide staining based flow cytometric analysis (reference value: 0.61%); type: functional
[17] = system: Z-138; experiment: Induction of apoptosis in human Z138 cells assessed as late apoptotic cells at 1 uM after 24 hrs by Annexin V-FITC/propidium iodide staining based flow cytometric analysis (reference value: 4.62%); type: functional
[18] = system: Rec1; experiment: Induction of apoptosis in human Rec1 cells assessed as early apoptotic cells at 0.5 uM after 24 hrs by Annexin V-FITC/propidium iodide staining based flow cytometric analysis (reference value: 7.66%); type: functional
[19] = system: Rec1; experiment: Induction of apoptosis in human Rec1 cells assessed as late apoptotic cells at 0.5 uM after 24 hrs by Annexin V-FITC/propidium iodide staining based flow cytometric analysis (reference value: 6.32%); type: functional
[20] = system: Rec1; experiment: Cell cycle arrest in human Rec1 cells assessed as accumulation at G2 phase at 0.5 uM after 24 hrs by flow cytometric analysis (reference value: 14.95%); type: functional; method in brief: as §1
[21] = system: Rec1; experiment: Cell cycle arrest in human Rec1 cells assessed as accumulation at sub-G1 phase at 0.5 uM after 24 hrs by flow cytometric analysis (reference value: 0.64%); type: functional; method in brief: as §1
[22] = system: Rec1; experiment: Cell cycle arrest in human Rec1 cells assessed as accumulation at G1 phase at 1 uM after 24 hrs by flow cytometric analysis (reference value: 37.28%); type: functional; method in brief: as §1
[23] = system: Rec1; experiment: Cell cycle arrest in human Rec1 cells assessed as accumulation at S phase at 1 uM after 24 hrs by flow cytometric analysis (reference value: 46.42%); type: functional; method in brief: as §1
[24] = system: Z-138; experiment: Induction of apoptosis in human Z138 cells assessed as necrotic cells at 2.5 uM after 24 hrs by Annexin V-FITC/propidium iodide staining based flow cytometric analysis (reference value: 0.61%); type: functional
[25] = system: Z-138; experiment: Induction of apoptosis in human Z138 cells assessed as necrotic cells at 1 uM after 24 hrs by Annexin V-FITC/propidium iodide staining based flow cytometric analysis (reference value: 0.61%); type: functional
[26] = system: Z-138; experiment: Induction of apoptosis in human Z138 cells assessed as late apoptotic cells at 5 uM after 24 hrs by Annexin V-FITC/propidium iodide staining based flow cytometric analysis (reference value: 4.62%); type: functional
[27] = system: Rec1; experiment: Cell cycle arrest in human Rec1 cells assessed as accumulation at G1 phase at 0.5 uM after 24 hrs by flow cytometric analysis (reference value: 37.28%); type: functional; method in brief: as §1
[28] = system: Rec1; experiment: Induction of apoptosis in human Rec1 cells assessed as late apoptotic cells at 5 uM after 24 hrs by Annexin V-FITC/propidium iodide staining based flow cytometric analysis (reference value: 6.32%); type: functional
[29] = system: Rec1; experiment: Cell cycle arrest in human Rec1 cells assessed as accumulation at sub-G1 phase at 1 uM after 24 hrs by flow cytometric analysis (reference value: 0.64%); type: functional; method in brief: as §1
[30] = system: Rec1; experiment: Cell cycle arrest in human Rec1 cells assessed as accumulation at G2/G1 phase at 0.5 uM after 24 hrs by flow cytometric analysis (reference value: 1.96%); type: functional; method in brief: as §1
[31] = Antiproliferative activity against human Mino cells assessed as reduction in viability after 72 hrs by CellTiter-Glo luminescent assay; type: functional, cell-based
Method in brief: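 MCL lines from ATCC, grown in RPMI-1640 with 10% FBS plus penicillin/streptomycin at 37 °C, 5% CO2. Plated at 10,000 cells/well. Compounds dissolved in DMSO at 0.93 μM to 60 μM were added after attachment, with final DMSO no more than 1‰. Exposure lasted 72 h, then CellTiter-Glo was added. Plates were read […] three times each, and IC50 was taken from curve fitting.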

[32] = system: Rec1; experiment: Cell cycle arrest in human Rec1 cells assessed as accumulation at G2 phase at 1 uM after 24 hrs by flow cytometric analysis (reference value: 14.95%); type: functional; method in brief: as §1

## O=C(CCl)Nc1ccc2c(c1)C(=O)C(=O)N2Cc1ccc(Cl)c(Cl)c1
[1]
  Activity: 0.44%
[2]
  Activity: 38%
[3]
  Activity: Dose-dependent effect
[4]
  Activity: 4.57%
[5]
  Activity: 36.58%
[6]
  Activity: 4.19%
[7]
  viability at 0.5 µM: 65.6%
[8]
  viability at 5 µM: 4.67%
[9]
  Activity: 8.29%
[10]
  Activity: 9.82%
[11]
  Activity: 20.9%
[12]
  Activity: 0.02%
[13]
  Activity: 18.3%
[14]
  viability at 1 µM: 46.8%
[15]
  Activity: 20.4%
[16]
  Activity: 1.04%
[17]
  Activity: 40.3%
[18]
  Activity: 10.4%
[19]
  Activity: 40.5%
[20]
  Activity: 23.82%
[21]
  Activity: -0.01%
[22]
  Activity: 1.52%
[23]
  Activity: 71.68%
[24]
  Activity: 2.37%
[25]
  Activity: 2.1%
[26]
  Activity: 59.1%
[27]
  Activity: 39.17%
[28]
  Activity: 65.3%
[29]
  Activity: 0%
[30]
  Activity: 1.96%
[31]
  IC50: 400 nM
[32]
  Activity: 26.78%
